From ChEMBL document CHEMBL4480428, “Anti-inflammatory Lathyrane Diterpenoids from Euphorbia lathyris” (J Nat Prod, 2019)
Calls of active or inactive are those of the source. The rule behind the calls is not given here.

What was measured:
[1] = system: RAW264.7; assay: Cytotoxicity against mouse RAW264.7 cells assessed as reduction in cell viability after 24 hrs by CCK8 assay; format: cell-based; details: RAW264.7, 24 h
Method in brief: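 RAW264.7 macrophages cultured in DMEM with 10% FBS and penicillin/streptomycin at 37 °C, 5% CO2. Cells exposed to compound for 24 h. Viability measured by CCK8 kit following the manufacturer's instructions.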

[2] = system: RAW264.7; assay: Anti-inflammatory activity in mouse RAW264.7 cells assessed as inhibition of LPS-induced nitric oxide production preincubated for 3 hrs followed by LPS-stimulation and measured after 24 hrs by Griess assay; format: functional, cell-based
Method in brief: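 Mouse macrophage RAW264.7 cells (ATCC) grown in DMEM with 10% FBS and penicillin/streptomycin at 37 °C, 5% CO2. Seeded at 5000 cells/well and cultured overnight. Medium replaced with compound-containing medium (0−100 μM) for 3 h, then 1 μg/mL LPS added for 24 h. Supernatant mixed 1:1 with Griess reagent for 10 min at room temperature, absorbance read at 540 nm. Nitrite quantified from a standard curve; IC50 taken from inhibition rates across a concentration gradient.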

[3] = molecular target: T1, NF-kappa-B inhibitor alpha (Mus musculus) (UniProt Q9Z1E3); assay: Inhibition of IkappaBalpha phosphorylation in LPS-induced mouse RAW264.7 cells assessed as reduction in NFkappaB expression preincubated for 3 hrs followed by LPS-stimulation and measured by Western blot analysis; format: cell-based
T1 sequence (whole entry): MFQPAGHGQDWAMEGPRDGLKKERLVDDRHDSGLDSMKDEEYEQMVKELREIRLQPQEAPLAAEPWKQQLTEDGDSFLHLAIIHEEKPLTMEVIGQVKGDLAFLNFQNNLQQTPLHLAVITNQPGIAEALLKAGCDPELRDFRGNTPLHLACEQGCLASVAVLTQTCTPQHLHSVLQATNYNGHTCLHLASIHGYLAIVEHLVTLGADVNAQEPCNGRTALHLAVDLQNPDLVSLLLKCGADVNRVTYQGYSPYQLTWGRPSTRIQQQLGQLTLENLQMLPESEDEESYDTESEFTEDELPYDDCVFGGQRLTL
Method in brief: (§1)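 Cells were pretreated with compound for 3 h before LPS addition. Equal protein by BCA went onto 10% SDS-PAGE and nitrocellulose, probed for iNOS, NF-κB, IκBα and p-IκBα with chemiluminescence detection.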

[4] = system: RAW264.7; assay: Cytotoxicity against mouse RAW264.7 cells assessed as reduction in cell viability at 100 uM after 24 hrs by CCK8 assay; format: cell-based; details: raw264.7, 24 h
Method in brief: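 Cells were exposed to compound across 0–100 range for 24 h. Viability was then measured by CCK8 assay on the well supernatant, following kit instructions. Comparison was made with cells given 0 μM compound.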

[5] = molecular target: T1, NF-kappa-B inhibitor alpha (Mus musculus); assay: Inhibition of IkappaBalpha phosphorylation in LPS-stimulated mouse RAW264.7 cells assessed as reduction in NF-kappaB p65 nuclear translocation at 5 to 10 uM pretreated for 2 hrs followed by LPS-stimulation measured after 12 hrs by DAPI staining based immunofluorescence assay; format: cell-based
Method in brief: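 Cells at 70% confluence were pretreated with DMSO, given 5 or 10 μM compound for 2 h, then activated with 1 μg/mL LPS for 12 h. Cells were fixed in 4% paraformaldehyde, permeabilized with 0.25% Triton X-100 and blocked with 5% BSA. Staining used P65 antibody (1:1000, 4 °C overnight), AlexaFluor488 secondary (1:500, 1 h) and DAPI for nuclei.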

[6] = system: RAW264.7; assay: Anti-inflammatory activity in mouse RAW264.7 cells assessed as inhibition of LPS-induced IL1beta production preincubated for 3 hrs followed by LPS-stimulation and measured after 24 hrs by ELISA; format: functional, cell-based
Method in brief: (§2)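 Cells were pretreated with compound at 2.5, 5 or 10 μM for 3 h, then stimulated with 1 μg/mL LPS for 24 h. IL-1β and IL-6 were quantified in collected supernatants by commercial ELISA kits. Significance was assessed against unstimulated, untreated control.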

[7] = molecular target: T1, NF-kappa-B inhibitor alpha (Mus musculus); assay: Inhibition of IkappaBalpha phosphorylation in LPS-stimulated mouse RAW264.7 cells assessed as reduction in iNOS expression preincubated for 3 hrs followed by LPS-stimulation and measured by Western blot analysis; format: cell-based; method in brief: as §1
[8] = molecular target: T1, NF-kappa-B inhibitor alpha (Mus musculus); assay: Inhibition of LPS-induced IkappaBalpha phosphorylation in mouse RAW264.7 cells at 10 uM preincubated for 3 hrs followed by LPS-stimulation and measured by Western blot analysis; format: cell-based; method in brief: as §1
[9] = system: RAW264.7; assay: Anti-inflammatory activity in mouse RAW264.7 cells assessed as inhibition of LPS-induced IL-6 production preincubated for 3 hrs followed by LPS-stimulation and measured after 24 hrs by ELISA; format: functional, cell-based; method in brief: as §2

Compound	IC50 [1] [µM]	IC50 [2] [µM]	also measured
C=C1CC[C@H]2[C@@H](/C=C(\C)C(=O)[C@@]3(OC(C)=O)C[C@H](C)[C@H](OC(=O)c4ccccc4)[C@@H]3[C@H]1OC(C)=O)C2(C)C	> 50	8.3	
CC(=O)O[C@@H]1[C@H]2[C@@H](OC(=O)Cc3ccccc3)[C@@H](C)C[C@]2(OC(C)=O)C(=O)/C(C)=C/[C@@H]2[C@H](CC[C@]13CO3)C2(C)C	> 50	9.9	
CC(=O)OC/C1=C\C[C@H]2[C@@H](/C=C(\C)C(=O)[C@@]3(O)C[C@H](C)[C@H](OC(=O)c4ccccc4)[C@@H]3[C@H]1OC(C)=O)C2(C)C	> 50	> 100	
C=C1[C@H](O)C[C@H]2[C@@H](/C=C(\C)C(=O)[C@@]3(OC(C)=O)C[C@H](C)[C@H](OC(=O)c4ccccc4)[C@@H]3[C@H]1OC(C)=O)C2(C)C	> 50	5	
C=C1[C@@H](OC(=O)c2ccccc2)C[C@H]2[C@@H](/C=C(\C)C(=O)[C@@]3(O)C[C@H](C)[C@H](OC(=O)c4ccccc4)[C@@H]3[C@H]1OC(C)=O)C2(C)C	> 50	15.2	
C[C@@H]1C[C@H]2[C@@H]3CCC4=CC(=O)C=C[C@]4(C)[C@@]3(F)[C@@H](O)C[C@]2(C)[C@@]1(O)C(=O)CO [DEXAMETHASONE]		7.9	
C=C1[C@@H](OC(=O)c2ccccc2)C[C@H]2[C@@H](/C=C(\C)C(=O)[C@@]3(OC(C)=O)C[C@H](C)[C@H](OC(=O)c4ccccc4)[C@@H]3[C@H]1OC(C)=O)C2(C)C	> 50	> 100	
CC(=O)OC/C1=C/[C@H]2[C@@H](OC(=O)[C@H](O)c3ccccc3)[C@@H](C)C[C@]2(OC(C)=O)C(=O)/C(C)=C/[C@@H]2[C@H](CC1)C2(C)C	> 50	> 50	
C=C1CC[C@H]2[C@@H](/C=C(\C)C(=O)[C@@]3(OC(C)=O)C[C@H](C)[C@H](OC(=O)c4cccnc4)[C@@H]3[C@H]1OC(C)=O)C2(C)C	> 50	100	
C=C1[C@H](OC(C)=O)C[C@H]2[C@@H](/C=C(\C)C(=O)[C@@]3(OC(C)=O)C[C@H](C)[C@H](OC(=O)c4ccccc4)[C@@H]3[C@H]1O)C2(C)C	> 50	4	
CC(=O)OC/C1=C/[C@@H]2[C@@H](O)[C@@H](C)C[C@]2(OC(C)=O)C(=O)/C(C)=C/[C@@H]2[C@H](CC1)C2(C)C	> 50	> 50	
CC(=O)O[C@]12C[C@H](C)[C@H](O)[C@@H]1[C@H]1O[C@]1(C)CC[C@H]1[C@H](/C=C(\C)C2=O)C1(C)C	> 50	> 100	
C=C1[C@@H](OC(=O)c2cccnc2)C[C@H]2[C@@H](/C=C(\C)C(=O)[C@@]3(OC(C)=O)C[C@H](C)[C@H](OC(=O)c4ccccc4)[C@@H]3[C@H]1OC(C)=O)C2(C)C	> 50	2.6	
C=C1CC[C@H]2[C@@H](/C=C(\C)C(=O)[C@@]3(OC(C)=O)C[C@H](C)[C@H](OC(=O)/C=C/c4ccccc4)[C@@H]3[C@H]1O)C2(C)C	> 50	3	inhibition [3]: Dose-dependent effect; Activity [4]: Toxic; inhibition [5]: Active; inhibition [6]: Dose-dependent effect; inhibition [7]: Dose-dependent effect; inhibition [8]: Active; inhibition [9]: Dose-dependent effect
CC(=O)O[C@]12C[C@H](C)[C@H](OC(=O)Cc3ccccc3)[C@@H]1/C=C(/CO)CC[C@H]1[C@@H](/C=C(\C)C2=O)C1(C)C	> 50	> 100	
CCCCCC(=O)O[C@H]1[C@@H](C)C[C@]2(OC(C)=O)C(=O)/C(C)=C/[C@@H]3[C@H](CC/C(CO)=C\[C@@H]12)C3(C)C	> 50	9.3	
CC(=O)O[C@]12C[C@H](C)[C@H](OC(=O)/C=C/c3ccccc3)[C@@H]1/C=C(/CO)CC[C@H]1[C@@H](/C=C(\C)C2=O)C1(C)C	> 50	26	
